In ChEMBL document CHEMBL1759850, “Design, synthesis, and biological evaluation of novel γ-carboline ketones as anticancer agents” (Eur J Med Chem, 2011) one finds IC50 and Activity data, which are given here for 14 molecules.

In assay [1] the test system is K562. Nature of the assay: Cytotoxicity against human K562 cells after 48 hrs by MTT assay. It is filed as functional, cell-based. The conditions noted are these: K562, 48 h. The procedure, abridged: (§1)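 Cells were exposed to drug for 48 h, then given MTT in RPMI-1640 for a further 4 h at 37 °C. Formazan was dissolved in DMSO and absorbance read at 570 nm after 5 min. Each assay was run in triplicate in three independent experiments. IC50 (50% inhibition of viability) was computed by dose-effect analysis.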

The test system of assay [2] is K562. Nature of the assay: Cytotoxicity against human multidrug-resistant K562 cells after 48 hrs by MTT assay. Type of assay: functional, cell-based. The conditions noted are these: K562, 48 h. The procedure, abridged:
as §1

For a further assay, the system named is MCF7. Nature of the assay: Cytotoxicity against human MCF7 cells after 48 hrs by MTT assay. It is filed as functional, cell-based. The conditions noted are these: MCF7, 48 h. The procedure, abridged:
as §1

A short description of assay [3]: Cytotoxicity against human SGC cells after 48 hrs by MTT assay. It is filed as functional, cell-based. The procedure, abridged:
as §1

A further assay relates to HCT-116. Nature of the assay: Cytotoxicity against human HCT116 cells after 48 hrs by MTT assay. The conditions noted are these: HCT-116, 48 h. Type of assay: functional, cell-based. A digest of the protocol: as §1
For assay [4], the system named is A549. Nature of the assay: Cytotoxicity against human A549 cells after 48 hrs by MTT assay. The settings on record: A549, 48 h. It is filed as functional, cell-based. The procedure, abridged:
as §1

Assay [5] relates to A549. Nature of the assay: Cell cycle arrest in human A549 cells assessed as accumulation at G2/M phase at 2 uM after 48 hrs by flow cytometric analysis. Type of assay: functional. The procedure, abridged:
(§2)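 A549 cells in exponential growth were treated for 48 h, washed twice in PBS and fixed in 75% ethanol. They were then incubated for 0.5 h at 37 °C and stained with propidium iodide for 15 min. DNA content was read on a FACSCalibur flow cytometer.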

Assay [6] has as its system A549. Nature of the assay: Cell cycle arrest in human A549 cells assessed as accumulation at G0/G1 phase at 2 uM after 48 hrs by flow cytometric analysis. It is filed as functional. The procedure, abridged: as §2
Assay [7] deals with Tubulin. Nature of the assay: Inhibition of tubulin polymerization in human MCF7 cells by fluorometric analysis. A digest of the protocol: (§3)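 Tubulin polymerization was run at 37 °C in 80 mM PIPES (pH 6.9) with 20% glycerol, 1 mM GTP, 2.0 mM MgCl2 and 0.5 mM EGTA. It was followed kinetically on a fluorescence plate reader.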
In assay [8] the test system is A549. Nature of the assay: Cell cycle arrest in human A549 cells assessed as accumulation at S phase at 2 uM after 48 hrs by flow cytometric analysis. It is filed as functional. The procedure, abridged: as §2
Assay [9] deals with Tubulin. Nature of the assay: Inhibition of tubulin polymerization in human K562 cells by fluorometric analysis. A digest of the protocol:
as §3

The structures appear in SMILES notation.

In the case of `CCn1c2ccncc2c2cc(C(=O)c3cccc(OC)c3)ccc21`, the IC50 in the assay with K562 [1] amounted to 6.42 µM; with K562 [2] it was 1.57 µM; in the assay with MCF7, 9.99 µM; in assay [3], 18.7 µM; with HCT-116, 34.3 µM; in the assay on A549 [4], 21.4 µM.
Regarding `CCn1c2ccncc2c2cc(C(=O)c3ccccc3F)ccc21`, the IC50 in the assay on K562 [1] is 12.2 µM; with K562 [2] it was 1.45 µM; with MCF7, 4.74 µM; in assay [3], 35.6 µM; with HCT-116, 35.9 µM; in the assay with A549 [4] it was 46.8 µM.
As to `CCn1c2ccncc2c2cc(C(=O)c3ccccc3Cl)ccc21`, the IC50 was 13.7 µM with K562 [1]; 7.08 µM with K562 [2]; 21 µM with MCF7; 38.6 µM in assay [3]; 42.3 µM with HCT-116; 41.4 µM with A549 [4].
`CCn1c2ccc(C(=O)c3ccccc3)cc2c2c[n+](CC)ccc21`: the IC50 was over 100 µM in the assay on K562 [1]; over 100 µM in the assay with K562 [2]; 12 µM in the assay with MCF7; over 100 µM in assay [3]; over 100 µM in the assay on HCT-116; over 100 µM in the assay on A549 [4].
Regarding `Cn1c2ccncc2c2cc(C(=O)c3ccccc3)ccc21`, in the assay on K562 [1], half-maximal inhibition (IC50) was put at 4.82 µM. That is a single-digit micromolar value.
Take `CCn1c2ccncc2c2cc(C(=O)c3ccccc3)ccc21`: the IC50 in the assay on K562 [1] was determined as 4.96 µM; in the assay on K562 [2] it was 9.09 µM; in the assay with MCF7 it was 8.36 µM; in [3] it was 11.8 µM; in the assay with HCT-116, 8.63 µM; with A549 [4] it was 23.2 µM.
For `CCn1c2ccncc2c2cc(C(=O)c3ccc(Br)cc3)ccc21`, the IC50 was 2.11 µM in the assay with K562 [1]; 1.58 µM in the assay with K562 [2]; over 100 µM in the assay with MCF7; 34 µM in [3]; 24.3 µM with HCT-116; 35.1 µM with A549 [4].
On to `CCn1c2ccncc2c2cc(C(=O)c3ccc(OC)cc3)ccc21`, for which the IC50 turned out to be 6.39 µM in the assay on K562 [1]; 2.09 µM with K562 [2]; 3.85 µM with MCF7; 17.8 µM in [3]; 70.2 µM in the assay on HCT-116; 20.5 µM with A549 [4].
Take `CCn1c2ccc(C(=O)c3ccc(Br)cc3)cc2c2c[n+](CC)ccc21`: the IC50 with K562 [1] was over 100 µM; with K562 [2], over 100 µM; with MCF7, 56 µM; in [3] it was over 100 µM; in the assay with HCT-116 it was over 100 µM; with A549 [4], over 100 µM.
As to `CCn1c2ccncc2c2cc(C(=O)c3ccc(Cl)cc3)ccc21`, the IC50 in the assay with K562 [1] was 4.69 µM; in the assay on K562 [2], 1.58 µM; in the assay with MCF7 it was 30.6 µM; in assay [3], 62.5 µM; in the assay on HCT-116, 62.6 µM; with A549 [4] it was 27.2 µM.
With `CCn1c2ccncc2c2cc(C(=O)c3ccc(N)cc3)ccc21`, the IC50 in the assay on K562 [1] is 13.4 µM; in the assay with K562 [2], 23.3 µM; in the assay with MCF7, 5.04 µM; in assay [3], over 100 µM; in the assay on HCT-116, 40.6 µM; in the assay on A549 [4], 49.3 µM.
Turning to `CCn1c2ccncc2c2cc(C(=O)c3ccc([N+](=O)[O-])cc3)ccc21`, the IC50 was 16.8 µM in the assay with K562 [1]; 3.68 µM in the assay with K562 [2]; 3.21 µM with MCF7; over 100 µM in assay [3]; 59.2 µM with HCT-116; 29.1 µM in the assay with A549 [4].
Take `CCn1c2ccncc2c2cc(C(=O)c3ccc(S(C)(=O)=O)cc3)ccc21`: the Activity with A549 [5] is 63.12%; in the assay on A549 [6] it was 10.29%; with A549 [8] it was 26.59%. Also, the IC50 with K562 [1] amounted to 5.26 µM; in the assay with K562 [2] it was 0.66 µM; in the assay with MCF7, 3.28 µM; in assay [3] it was 24.9 µM; with HCT-116, 37.8 µM; against Tubulin [7] it was 4.3 µM. The IC50 in the assay with A549 [4] was 24.2 µM; on Tubulin [9], 4.3 µM.
`CC(C)n1c2ccncc2c2cc(C(=O)c3ccccc3)ccc21`: in the assay with K562 [1], the IC50 was determined as 6.46 µM.
